# In ChEMBL document CHEMBL1129331, “Synthesis and physicochemical, biological, and pharmacological properties of new bile acids amidated with cyclic amino acids” (J Med Chem, 1996):
# Tests used:
# [1] = Acidity constant was determined; format: ADME
# [2] = tested on: Rattus norvegicus; test: Secretion of Bile in Bile Fistula rats after the iv administration of compound, expressed as the maximum secretion rate; format: ADME, organism-based; conditions: in vivo
# Method in brief: (§1)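 Male Sprague-Dawley rats (300-330 g), urethane-anesthetized, bile duct cannulated. After 1 h baseline, sodium salt infused via femoral vein at 10 μmol/min/kg for 1 h; bile collected at 15-min intervals for 3 h. Flow measured gravimetrically; bile acids, cholesterol and phospholipid measured enzymatically. Smax and Tmax read from secretion-time plots; Rs is the rate at hour 3. Mean ± SD, n=6.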
# [3] = tested on: Rattus norvegicus; test: Secretion of Bile in Bile Fistula rats after the iv administration of compound, expressed as the residual secretion rate; format: ADME, organism-based; conditions: in vivo
# Method in brief: (§2)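 Anaesthetised (ethyl carbamate) male Sprague-Dawley rats, 300-330 g, bile duct cannulated; after 1 h baseline, bile acid sodium salts infused via femoral vein at 10 μmol/min/kg for 1 h. Bile collected 3 h at 15 min intervals; flow gravimetric; BA, cholesterol, phospholipid by enzymatic assays. Smax, Tmax from secretion-vs-time plots; Rs = rate at third hour. n=6, mean ± SD.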
# [4] = tested on: cholylglycine hydrolase; test: (§3) The compound was incubated with cholylglycine hydrolase and tested for determining the stability towards C-24 Deamination; format: ADME; conditions: cholylglycine hydrolase
# [5] = tested on: Rattus norvegicus; test: Maximum biliary secretion rate of TCDCA after iv coinfusion in Bile fistula rats.; format: ADME, organism-based; conditions: in vivo
# Method in brief: (§4)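 Bile fistula Sprague-Dawley rats (200-250 g). TCDCA and test bile acid given as sodium salts, coinfused via jugular vein, each at 8 μmol/min/kg for 1 h. Bile collected at 30-min intervals for 3 h. Calcium, ALP and LDH in bile measured enzymatically; bile acid composition by HPLC (65% methanol, 15 mM ammonium acetate, pH 5.4). Mean ± SD.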
# [6] = Partition coefficient (logP); format: physicochemical; conditions: octanol/water
# Method in brief: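 Octanol/water partition coefficient of the protonated species, calculated rather than measured.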
# [7] = Relative lipophilicity was determined; format: physicochemical; conditions: C-18 reverse phase HPLC
# Method in brief: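 C-18 reverse-phase HPLC run isocratically at 0.9 mL/min. Mobile phase 65% (v/v) aqueous methanol with 2 mM ammonium acetate, pH 7, so that all bile acids are fully ionized.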
# [8] = tested on: Rattus norvegicus; test: Lactate dehydrogenase in Bile Fistula rats after iv coinfusion of TCDCA and compound.; format: ADME, organism-based; conditions: in vivo; method in brief: as §4
# [9] = Critical micellar pH was determined
# Method in brief: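 20 mL of 50 mM bile salt solution titrated with 0.1 M HCl. CMpH is taken as the pH at which precipitate of the protonated form is first seen by turbidity at 500 nm. Confirmed by back-titration with 0.1 M NaOH until the suspension clears.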
# [10] = tested on: Rattus norvegicus; test: Calcium output in Bile Fistula rats after iv coinfusion of TCDCA and compound.; format: ADME, organism-based; conditions: in vivo; method in brief: as §4
# [11] = tested on: Rattus norvegicus; test: Maximum biliary secretion rate of bile acids after iv coinfusion in Bile fistula rats.; format: ADME, organism-based; conditions: in vivo; method in brief: as §4
# [12] = tested on: Rattus norvegicus; test: Secretion of cholesterol in Bile Fistula rats after the iv administration of compound, expressed as the residual secretion rate; format: ADME, organism-based; conditions: in vivo; method in brief: as §1
# [13] = tested on: Rattus norvegicus; test: Alkaline phosphatase in Bile Fistula rats after iv coinfusion of TCDCA and compound.; format: ADME, organism-based; conditions: in vivo; method in brief: as §4
# [14] = The compound was incubated with human stools and tested for determining the stability towards 7-dehydroxylation; format: ADME, organism-based
# Method in brief: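 Homogenized fresh human stool (500 mg) in 5 mL chopped meat-glucose medium; bile acid added at 0.05 mM final; 37 °C. Sampled at 0–72 h and stopped with 30% KOH. Bile acids recovered by C-18 solid-phase extraction, then analyzed by TLC and by HPLC with 75% methanol/15 mM ammonium acetate, pH 5.4.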
# [15] = tested on: Rattus norvegicus; test: Secretion of cholesterol in Bile Fistula rats after the iv administration of compound, expressed as the maximum secretion rate; format: ADME, organism-based; conditions: in vivo; method in brief: as §2
# [16] = tested on: Rattus norvegicus; test: Secretion of Bile acids in Bile Fistula rats after the iv administration of compound, expressed as the residual secretion rate; format: ADME, organism-based; conditions: in vivo; method in brief: as §1
# [17] = tested on: Rattus norvegicus; test: Secretion of Bile acids in Bile Fistula rats after the iv administration of compound, expressed as the maximum secretion rate; format: ADME, organism-based; conditions: in vivo; method in brief: as §2
# [18] = Critical Micellar concentration was determined; format: ADME
# Method in brief: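 Measured in water from surface tension, using the maximum bubble-pressure method.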
# [19] = tested on: Rattus norvegicus; test: Secretion of phospholipid in Bile Fistula rats after the iv administration of compound, expressed as the residual secretion rate; format: ADME, organism-based; conditions: in vivo; method in brief: as §2
# [20] = tested on: Rattus norvegicus; test: Secretion of phospholipid in Bile Fistula rats after the iv administration of compound, expressed as the maximum secretion rate; format: ADME, organism-based; conditions: in vivo; method in brief: as §2
# [21] = Water solubility was determined; format: ADME; conditions: read-out: WS
# Method in brief: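 Protonated form; measured on saturated solutions at pH 1.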
# [22] = tested on: Rattus norvegicus; test: Bile flow in Bile Fistula rats after iv coinfusion of TCDCA and compound.; format: ADME, organism-based; conditions: in vivo; method in brief: as §4
# [23] = as §3; format: ADME
smiles,measurement,setting,value
CC(CCC(=O)NCC(=O)O)C1CC[C@H]2[C@@H]3[C@H](O)CC4C[C@H](O)CCC4(C)[C@H]3CCC12C (stereo partly drawn),pKa,[1],3.9
same,Smax,[2],4.62 mL/h/kg
same,Rs,[3],2.7 mL/h/kg
same,half-life,[4],4 h
same,Smax,[5],3.13 µM/min/kg
same,logP,[6],3.53
same,rK,[7],0.85
same,[LDH]max,[8],37 UI l-1
same,CMpH,[9],7.1
same,Smax,[10],0.22 µM/min/kg
same,Smax,[11],3.33 µM/min/kg
same,Rs,[12],18 nM/min/kg
same,[ALP]max,[13],150 IU/L
same,half-life,[14],2 h
same,Smax,[15],51 nM/min/kg
same,Rs,[16],0.8 µM/min/kg
same,Smax,[17],6.1 µM/min/kg
same,CMC,[18],12 mM
same,Rs,[19],0.1 µM/min/kg
same,Smax,[20],0.23 µM/min/kg
same,solubility,[21],8 µM
same,Smax,[22],3.78 mL/h/kg
C[C@H](CCC(=O)NCCS(=O)(=O)O)[C@H]1CC[C@H]2[C@@H]3C[C@H](O)C4C[C@H](O)CC[C@]4(C)[C@H]3CC[C@]12C (stereo in doubt; form 1),T1/2,[23],4 h
